{
  "source": "ChEMBL document CHEMBL3351391",
  "about": "“Bioactive dihydronaphthoquinone derivatives from Fusarium solani” (J Nat Prod, 2014)",
  "key": {"[1]": {"test": "Cytotoxicity against human HuH7 cells after 48 hrs by WST8 assay", "type": "functional, cell-based", "settings": "Huh-7, 48 h", "method_in_brief": "(§1)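 WST-8 viability after 48 h exposure to a concentration series. Plating was 1 × 10^4 or 5 × 10^3 cells per well. HeLa and HuH-7 were grown in DMEM and HCT116 in RPMI 1640, each with 10% FBS. HUVEC were grown in endothelial cell growth medium. Kit reagent was added for 30–180 min at 37 °C, then absorbance was read at 450 nm. Doxorubicin was the positive control.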"}, "[2]": {"test": "Cytotoxicity against human HCT116 cells after 48 hrs by WST8 assay", "type": "functional, cell-based", "settings": "HCT-116, 48 h", "method_in_brief": "as §1"}, "HUVEC": {"system": "HUVEC", "test": "Cytotoxicity against HUVEC cells after 48 hrs by WST8 assay", "type": "functional, cell-based", "settings": "Homo sapiens", "method_in_brief": "as §1"}, "HeLa [3]": {"system": "HeLa", "test": "Cytotoxicity against human HeLa cells after 48 hrs by WST8 assay", "type": "functional, cell-based", "method_in_brief": "as §1"}, "HeLa [4]": {"system": "HeLa", "test": "Induction of apoptosis in human HeLa cells assessed as DNA fragmentation at 0.2 uM after 48 hrs by TUNEL assay", "type": "functional, cell-based", "method_in_brief": "(§2)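 HeLa cells were plated at 2.5 × 10^4 per chamber-slide well and exposed for 48 h at 37 °C. Doses were 4.0 μM test agent or 0.2 μM doxorubicin (positive control). DNA fragmentation was detected by TUNEL (ApopTag Red) under fluorescence microscopy. Apoptotic cells were counted among ≥200 cells per condition, as mean ± SD of three independent experiments.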"}, "HeLa [5]": {"system": "HeLa", "test": "Induction of ROS generation in human HeLa cells at 10 to 60 uM after 3 hrs by CM-H2DCFDA dye based assay", "type": "functional, cell-based"}, "HeLa [6]": {"system": "HeLa", "test": "Cytotoxicity against human HeLa cells assessed as reduction in cell viability at 10 to 30 uM in presence of 10 mM NAC after 48 hrs by WST8 assay", "type": "functional, cell-based", "method_in_brief": "(§3)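 HeLa cells were exposed to 0–30 μM agent for 48 h, with or without 10 mM N-acetylcysteine as ROS scavenger. Viability was then read by WST-8 (tetrazolium reduction, absorbance 450 nm). Data are mean ± SD, n = 3.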"}, "HeLa [7]": {"system": "HeLa", "test": "Induction of cell death in human HeLa cells at 10 uM after 1 hr"}, "HeLa [8]": {"system": "HeLa", "test": "Induction of apoptosis in human HeLa cells assessed as DNA fragmentation at 4 uM after 48 hrs by TUNEL assay", "type": "functional, cell-based", "method_in_brief": "as §2"}, "HeLa [9]": {"system": "HeLa", "test": "Induction of ROS generation in human HeLa cells at 1 uM after 3 hrs by CM-H2DCFDA dye based assay", "type": "functional, cell-based", "method_in_brief": "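HeLa cells were treated with agent over 0–10 μM; the methods give 1 h and the figure legend gives 3 h. Cells were then loaded with 10 μM CM-H2DCFDA for 20 min at 37 °C and washed. DCF fluorescence was read on a plate reader at ex 490/em 535 nm, n = 3.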"}, "HeLa [10]": {"system": "HeLa", "test": "Cytotoxicity against human HeLa cells assessed as reduction in cell viability in presence of 10 mM NAC after 48 hrs by WST8 assay", "type": "functional, cell-based", "method_in_brief": "as §3"}},
  "note": "Active and inactive are the calls of the source. The calls are words filed in the database; no cut-off is given here.",
  "data": [
    {"smiles": "COc1cccc2c1C(=O)c1c(O)c3c(c(O)c1C2=O)C[C@@](O)(C(=O)CO)C[C@@H]3O[C@H]1C[C@H](N)[C@H](O)[C@H](C)O1", "note": "[DOXORUBICIN]", "values": [
      {"measurement": "IC50", "setting": "[1]", "value": 0.22, "unit": "µM"},
      {"measurement": "IC50", "setting": "[2]", "value": 0.25, "unit": "µM"},
      {"measurement": "IC50", "setting": "HUVEC", "value": 0.4, "unit": "µM"},
      {"measurement": "IC50", "setting": "HeLa [3]", "value": 0.22, "unit": "µM"},
      {"measurement": "Activity", "setting": "HeLa [4]", "value": "Active"}
    ]},
    {"smiles": "CC1=CC(=O)c2ccccc2C1=O", "values": [
      {"measurement": "Activity", "setting": "HeLa [5]", "value": "Active"}
    ]},
    {"smiles": "COC1=CC(=O)c2c(O)c(C)c(CC(C)=O)c(O)c2C1=O", "note": "[JAVANICIN]", "values": [
      {"measurement": "IC50", "setting": "[1]", "value": 6.7, "unit": "µM"},
      {"measurement": "IC50", "setting": "[2]", "value": 5.5, "unit": "µM"},
      {"measurement": "IC50", "setting": "HUVEC", "value": 2.3, "unit": "µM"},
      {"measurement": "IC50", "setting": "HeLa [3]", "value": 9, "unit": "µM"}
    ]},
    {"smiles": "COc1cc(O)c2c(c1O)C(=O)[C@@H](CC(C)=O)[C@H](C)C2=O", "values": [
      {"measurement": "IC50", "setting": "[1]", "value": 10.8, "unit": "µM"},
      {"measurement": "IC50", "setting": "[2]", "value": 15.4, "unit": "µM"},
      {"measurement": "IC50", "setting": "HUVEC", "value": 7.7, "unit": "µM"},
      {"measurement": "IC50", "setting": "HeLa [3]", "value": 7.9, "unit": "µM"}
    ]},
    {"smiles": "COc1cc(O)c2c(c1O)[C@H](O)[C@@H]1C[C@](C)(O)OC[C@@H]1C2=O", "values": [
      {"measurement": "IC50", "setting": "[1]", "value": 27, "unit": "µM"},
      {"measurement": "IC50", "setting": "[2]", "value": "> 30", "unit": "µM"},
      {"measurement": "IC50", "setting": "HUVEC", "value": 13.1, "unit": "µM"},
      {"measurement": "IC50", "setting": "HeLa [3]", "value": "> 30", "unit": "µM"}
    ]},
    {"smiles": "CC(=O)Cc1c(C)c(O)c2c(c1O)C(=O)CCC2=O", "values": [
      {"measurement": "IC50", "setting": "[1]", "value": 1.9, "unit": "µM"},
      {"measurement": "Activity", "setting": "HeLa [6]", "value": "inactive"},
      {"measurement": "Activity", "setting": "HeLa [7]", "value": "Active"},
      {"measurement": "Activity", "setting": "HeLa [8]", "value": "Active"},
      {"measurement": "IC50", "setting": "[2]", "value": 1.1, "unit": "µM"},
      {"measurement": "IC50", "setting": "HUVEC", "value": 1.8, "unit": "µM"},
      {"measurement": "Activity", "setting": "HeLa [9]", "value": "Active"},
      {"measurement": "IC50", "setting": "HeLa [3]", "value": 4, "unit": "µM"}
    ]},
    {"smiles": "CC(=O)Cc1c(C)c(O)c2c(c1O)C(=O)CCC2O", "note": "(stereo unspecified)", "values": [
      {"measurement": "IC50", "setting": "[1]", "value": "> 30", "unit": "µM"},
      {"measurement": "IC50", "setting": "[2]", "value": "> 30", "unit": "µM"},
      {"measurement": "IC50", "setting": "HUVEC", "value": 5.8, "unit": "µM"},
      {"measurement": "IC50", "setting": "HeLa [3]", "value": "> 30", "unit": "µM"}
    ]},
    {"smiles": "CC/C(=C(\\c1ccccc1)c1ccc(OCCN(C)C)cc1)c1ccccc1", "values": [
      {"measurement": "Activity", "setting": "HeLa [10]", "value": "Active"}
    ]}
  ]
}
